The list is not random: actives were taken first. Their share in the collection is about 1.4%.
NR2E3 ag-1: agonists of human NR2E3 nuclear receptor | inhibition of corepressor binding, % at 3.98 µM | AID 602229 | Q9Y5X4 | 360,000 tested, 0.35% active | CHO-S Gal4-NCOR/VP16-NR2E3 two-hybrid, luciferase;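 active means inhibition above the mean of all tested compounds plus 3 SD, cut at about 70% in these data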;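 further: 0% = DMSO with NR2E3 transfected cells and 100% = cells lacking NR2E3 construct; higher means lower luciferase signal from less NR2E3 corepressor binding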
Rev-erbA mod: modulates human Rev-erb alpha binding to DNA; P20393; Rev-erbα–FITC-DNA binding, fluorescence polarization, 90 min; activity, % at 10 µM; 370,000 tested, 0.79% active; AID 1259318;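 active means activity above about 14%, limit read from the data; passing the limit was not always enough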;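 further: 0% = DMSO wells with 35 nM protein and 100% = DMSO wells with 750 nM protein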
Target sequence (P20393 whole entry, looked up): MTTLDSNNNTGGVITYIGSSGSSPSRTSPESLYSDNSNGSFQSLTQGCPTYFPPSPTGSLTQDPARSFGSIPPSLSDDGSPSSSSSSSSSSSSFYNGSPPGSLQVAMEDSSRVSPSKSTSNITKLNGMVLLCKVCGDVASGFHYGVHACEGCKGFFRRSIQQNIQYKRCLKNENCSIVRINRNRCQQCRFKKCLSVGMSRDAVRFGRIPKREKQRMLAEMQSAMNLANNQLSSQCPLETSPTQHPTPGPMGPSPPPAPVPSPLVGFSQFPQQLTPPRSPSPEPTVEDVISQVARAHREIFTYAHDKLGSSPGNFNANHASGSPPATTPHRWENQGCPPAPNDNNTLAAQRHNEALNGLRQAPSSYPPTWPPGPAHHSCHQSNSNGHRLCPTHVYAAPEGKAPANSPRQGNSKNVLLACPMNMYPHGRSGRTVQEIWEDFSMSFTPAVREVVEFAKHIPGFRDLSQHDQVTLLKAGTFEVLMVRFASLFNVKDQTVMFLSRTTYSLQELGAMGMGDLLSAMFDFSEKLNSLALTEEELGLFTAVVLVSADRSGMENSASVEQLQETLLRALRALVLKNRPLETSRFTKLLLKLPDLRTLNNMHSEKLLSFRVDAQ
NR2E3 ag-2: activates human photoreceptor nuclear receptor NR2E3; Q9Y5X4; GST-NR2E3/biotin-RetCOR TR-FRET, 1536-well; inhibition of corepressor binding, % at 4.78 µM; 320,000 tested, 0.12% active; AID 2300;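 active means percent inhibition above the cutoff of mean plus 3 SD of all tested compounds, set per screening campaign, cut at about 20% in these data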;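 further: 0% = DMSO wells and 100% = biotin wells as full block of FRET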
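Material – GST-tagged NR2E3 plus biotinylated RetCOR corepressor · Quantity – NR2E3 fusion 1.35 nM · Times – 5 h incubation at 4 °C · Medium – pH 7.5 Tris-based buffer · Technique – TR-FRET, Eu(K)-anti-GST donor, streptavidin-D2 acceptor, ex 340, em 617/671 nm · Benchmarks – high control biotin, low control 0.6% DMSO · Format – 1536-well plates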
PG9 Ab binder: PG9 antibody binding by small molecule; 360,000 tested, 0.43% active; TR-FRET gp120-PG9 antibody binding; inhibition, % at 6.7 µM; in the data active means inhibition above about 8.5%
NR1D1 mod conf: Rev-erb alpha (human) modulation, hit confirmation. shares compounds with Rev-erbA mod. Rev-erb alpha FITC-DNA binding, fluorescence polarization, 90 min. activation, % at 25 µM. 3,000 tested, 61% active. AID 1259319;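 active means activation at or above a set limit, or at least 3 SD above the negative control mean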;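 further: 0% = 35 nM protein with DMSO and 100% = 750 nM protein high control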
RORg counter: RORgamma DNA-binding activity, dose-response counter-screen; 910 tested, 8% active; shares compounds with Rev-erbA mod; purified RORgamma protein-FITC-DNA binding, fluorescence polarization; IC50, µM; AID 1259320;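 active means Compounds whose fitted half-maximal concentration for disrupting protein-DNA binding is below 10 micromolar; the record names Rev-erb in its text, so the target is in doubt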
Active calls of the source: *.

For O=c1ccc(-c2ccccc2)nn1Cc1ccc(Cl)cc1 the results were NR2E3 ag-1 26.1, Rev-erbA mod 4.1, NR2E3 ag-2 4.8 and PG9 Ab binder -2.0.
`CCOC(=O)[C@@]12CCCC3=C1N(CCC3)C(=O)[C@H]2CC(=O)NCCc1ccccc1OC` gave Rev-erbA mod -5.6.
For CCOC(=O)[C@@]12CCCC3=C1N(CCC3)C(=O)[C@H]2CC(=O)N1CCN(C(=O)C2CC2)CC1 the results were Rev-erbA mod -1.4.
`CCOc1cc(C2C(C(=O)c3ccco3)=C(O)C(=O)N2CCc2ccccc2)ccc1O` (stereo not drawn) gave NR2E3 ag-1 -19.0, Rev-erbA mod -2.3, NR2E3 ag-2 6.1 and PG9 Ab binder -2.7.
COc1ccc(C)cc1-n1c(SCC(=O)Nc2cc(C)on2)nc2sc(C)c(C)c2c1=O was read as NR2E3 ag-1 -13.9, Rev-erbA mod 11.1, NR2E3 ag-2 1.5 and PG9 Ab binder -14.8.
Screening CCc1ccc(S(=O)(=O)/N=C2\C=CC(=O)c3ccccc32)cc1 returned NR2E3 ag-2 2.6.
`Cc1ccc(C)c(-n2c(-c3ccc(Br)cc3)csc2=NC(=O)c2ccccc2F)c1` gave NR2E3 ag-1 -6.9, Rev-erbA mod 38.0*, NR2E3 ag-2 -1.2, PG9 Ab binder 4.4, NR1D1 mod conf 48.6* and RORg counter >40.
`CCC[C@H]1[C@@H](NC(=O)c2cccc(Cl)c2)CC[C@@]23CCCN2C(=O)CCC[C@@H]13` gave Rev-erbA mod 0.6.
Screening CCCCN1C(=O)/C(=C/C=C2\SCCN2C)SC1=S returned NR2E3 ag-1 -120.1, Rev-erbA mod 126.3*, PG9 Ab binder -2.3, NR1D1 mod conf 46.8* and RORg counter >40.
Fc1ccc(F)c(Cn2ccc3ccc(-c4ccc5ccn(Cc6cc(F)ccc6F)c5c4)cc32)c1 was read as Rev-erbA mod -1.7.
`CCCCC(=O)N=c1sc2c(OC)ccc(OC)c2n1C` gave NR2E3 ag-1 -10.8, Rev-erbA mod 23.1*, NR2E3 ag-2 2.8, PG9 Ab binder -0.5 and NR1D1 mod conf 7.6.
`C=CCn1c(SCc2nc3ccccc3c(=O)[nH]2)nnc1-c1cc2cc(Cl)ccc2o1` gave NR2E3 ag-1 -7.3, Rev-erbA mod 25.9*, NR2E3 ag-2 1.1, PG9 Ab binder -1.2 and NR1D1 mod conf 30.0*.
`CCn1ccc(C(=O)Nc2sc3c(c2C(=O)OC)CCC3)n1` gave NR2E3 ag-1 -22.9, Rev-erbA mod -3.8 and PG9 Ab binder -1.2.
Screening N#Cc1c(N)nc(SCC(=O)C23CC4CC(CC(C4)C2)C3)c(C#N)c1-c1ccc(Cl)cc1 returned NR2E3 ag-1 -27.9, Rev-erbA mod 81.1*, NR2E3 ag-2 0.1, PG9 Ab binder -1.0, NR1D1 mod conf 43.6* and RORg counter >40.
For CCOC(=O)/C(=C\C=C1/Sc2cc(OCC)c(OCC)cc2N1CC)C(C)=O the results were NR2E3 ag-1 10.8, Rev-erbA mod 111.8*, NR2E3 ag-2 -4.9, PG9 Ab binder -13.5, NR1D1 mod conf 42.4* and RORg counter >40.
For COc1ccc(CNC(=O)C(C#N)c2nc3ccccc3nc2N2CCCC2)cc1 (stereo not drawn) the results were NR2E3 ag-1 20.2, Rev-erbA mod 41.9*, NR2E3 ag-2 -0.1, PG9 Ab binder 0.1 and NR1D1 mod conf 23.0*.
Nc1ccc2nc3c(=O)n(CCc4ccccc4)c(=O)[nH]c3nc2c1 was read as NR2E3 ag-1 -10.4, Rev-erbA mod 71.8*, NR2E3 ag-2 -4.7, PG9 Ab binder -6.0, NR1D1 mod conf 63.8* and RORg counter inactive.
COC(=O)[C@]12C[C@H](CC(=O)N3CCCCC3)C(=O)N(Cc3ccco3)C1=C[C@H](C(C)(C)C)O[C@@H]2C was read as Rev-erbA mod 4.9.
`O=C1CC(N2CCCN(Cc3ccccc3)CC2)=NC(=O)N1c1ccc(Br)cc1` gave Rev-erbA mod -0.1.
For O=C(Nc1cc(Cl)cc(Cl)c1)Nc1cnccn1 the results were NR2E3 ag-1 0.0, Rev-erbA mod 12.4*, NR2E3 ag-2 3.1, PG9 Ab binder -3.0 and NR1D1 mod conf 2.1.
Screening COc1ccc(-n2c3c(cc(C(=O)NCC(=O)c4ccccc4)c2=O)C(=O)CC(C)(C)C3)cc1 returned NR2E3 ag-1 2.1, Rev-erbA mod 18.8*, NR2E3 ag-2 0.6, PG9 Ab binder 0.1 and NR1D1 mod conf 8.4.
CC(=O)NS(=O)(=O)c1ccc(Nc2ccc([N+](=O)[O-])c3nonc23)cc1 was read as NR2E3 ag-1 11.0, Rev-erbA mod 26.1*, NR2E3 ag-2 -3.7, PG9 Ab binder -5.3 and NR1D1 mod conf 20.9*.
`COC(=O)c1cc2ccccn2c2c(C(=O)OC)c(C(=O)OC)cc1-2` gave NR2E3 ag-1 -24.2, Rev-erbA mod 2.4, NR2E3 ag-2 -10.6 and PG9 Ab binder -19.1.
COc1ccc(-c2cn(-c3ccc(C)cc3C)c(=S)[nH]2)cc1OC was read as NR2E3 ag-1 9.2, Rev-erbA mod 23.1*, NR2E3 ag-2 0.1, PG9 Ab binder 0.6 and NR1D1 mod conf -1.5.
CCn1c2ccccc2c2cc(C=NNC(=O)c3ccoc3C)ccc21 was read as Rev-erbA mod 5.5.
`O=C(O)CC/C(=C\c1ccc(N2CCCC2)c([N+](=O)[O-])c1)c1nc2ccccc2s1` gave NR2E3 ag-1 -20.1, Rev-erbA mod -1.9, NR2E3 ag-2 5.5 and PG9 Ab binder 0.6.
For O=C(O)C[C@H](O)C(=O)O the results were Rev-erbA mod -5.3.
`Cc1cc2nc3c(=O)n(CCc4ccccc4)c(=O)[nH]c3nc2cc1N` gave NR2E3 ag-1 -32.2, Rev-erbA mod 37.8*, NR2E3 ag-2 -1.9, PG9 Ab binder -6.5, NR1D1 mod conf 33.9* and RORg counter 2.13*.
Screening C/C(=N\N(Cc1ccccc1)c1ccccc1)c1ccncc1 returned NR2E3 ag-1 -16.5, Rev-erbA mod 42.8*, NR2E3 ag-2 -4.1, PG9 Ab binder -3.4, NR1D1 mod conf 39.8* and RORg counter >40.
For CC(C)(C=O)Cc1cc(C(C)(C)C)c(O)c(C(C)(C)C)c1 the results were NR2E3 ag-1 3.6, Rev-erbA mod 21.5*, NR2E3 ag-2 5.1, PG9 Ab binder -1.3 and NR1D1 mod conf 18.8*.
`NC(=O)[C@H]1OC(O)[C@H](O)[C@@H](O)[C@@H]1O` (stereo partly drawn) gave Rev-erbA mod 4.2.
For CCOc1ccc(NC(=O)c2sc(NC(C)=O)c(C(=O)OC)c2C)cc1 the results were NR2E3 ag-1 -29.2, Rev-erbA mod 30.9*, NR2E3 ag-2 -0.5, PG9 Ab binder 2.6 and NR1D1 mod conf 6.2.
For CC(=O)OCC(=O)[C@@]12OC(C)(C)O[C@@H]1CC1C3C[C@H](F)C4=CC(=O)C=C[C@]4(C)[C@@]3(F)[C@@H](O)C[C@@]12C (stereo partly drawn) the results were Rev-erbA mod 2.1.
